From the M2OR odorant receptor database

Key:
Details in all cases: stereoisomer not certain
OR10A3 (Homo sapiens) = molecular target: T1, OR10A3 (Homo sapiens) (UniProt P58181)
T1 sequence (whole entry): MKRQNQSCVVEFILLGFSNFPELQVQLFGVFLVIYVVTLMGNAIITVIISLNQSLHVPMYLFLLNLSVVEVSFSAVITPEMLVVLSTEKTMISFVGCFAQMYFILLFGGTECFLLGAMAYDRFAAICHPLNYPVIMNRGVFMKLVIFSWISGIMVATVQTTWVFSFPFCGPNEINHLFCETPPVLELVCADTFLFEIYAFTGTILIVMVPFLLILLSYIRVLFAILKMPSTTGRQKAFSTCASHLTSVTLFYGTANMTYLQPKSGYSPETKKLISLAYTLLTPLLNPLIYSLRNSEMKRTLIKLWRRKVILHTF
Method in brief: (§1)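 Transient luciferase assays in mammalian cell lines were common, though methods varied by source. The values come from published papers and their supplementary material, with extra details from the original authors when needed. Responsive refers to a measured signal the original authors judged statistically different from baseline, and non-responsive (inactive) to the remainder.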

OR10A4 (Homo sapiens) = molecular target: T2, OR10A4 (Homo sapiens) (UniProt Q9H209)
T2 sequence (whole entry): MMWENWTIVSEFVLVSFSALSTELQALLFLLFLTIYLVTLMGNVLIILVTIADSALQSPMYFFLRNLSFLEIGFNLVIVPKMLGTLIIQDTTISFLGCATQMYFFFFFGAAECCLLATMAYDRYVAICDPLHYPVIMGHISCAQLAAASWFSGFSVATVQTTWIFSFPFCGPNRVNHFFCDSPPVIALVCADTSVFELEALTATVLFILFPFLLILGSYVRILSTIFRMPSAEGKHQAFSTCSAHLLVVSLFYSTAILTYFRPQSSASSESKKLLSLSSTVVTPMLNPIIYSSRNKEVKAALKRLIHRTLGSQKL
Method in brief: as §1

OR10A5 (Homo sapiens) = molecular target: T3, OR10A5 (Homo sapiens) (UniProt Q9H207)
T3 sequence (whole entry): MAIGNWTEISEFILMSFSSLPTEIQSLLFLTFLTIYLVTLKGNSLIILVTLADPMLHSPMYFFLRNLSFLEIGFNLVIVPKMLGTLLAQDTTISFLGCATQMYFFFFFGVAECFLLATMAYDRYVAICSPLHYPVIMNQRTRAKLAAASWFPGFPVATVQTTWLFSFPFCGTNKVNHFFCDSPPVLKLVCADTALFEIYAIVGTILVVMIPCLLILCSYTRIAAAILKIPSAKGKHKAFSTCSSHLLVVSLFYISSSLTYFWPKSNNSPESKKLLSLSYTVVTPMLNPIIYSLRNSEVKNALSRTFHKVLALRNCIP
Method in brief: as §1

OR10A6 (Homo sapiens) = molecular target: T4, OR10A6 (Homo sapiens) (UniProt Q8NH74)
T4 sequence (whole entry): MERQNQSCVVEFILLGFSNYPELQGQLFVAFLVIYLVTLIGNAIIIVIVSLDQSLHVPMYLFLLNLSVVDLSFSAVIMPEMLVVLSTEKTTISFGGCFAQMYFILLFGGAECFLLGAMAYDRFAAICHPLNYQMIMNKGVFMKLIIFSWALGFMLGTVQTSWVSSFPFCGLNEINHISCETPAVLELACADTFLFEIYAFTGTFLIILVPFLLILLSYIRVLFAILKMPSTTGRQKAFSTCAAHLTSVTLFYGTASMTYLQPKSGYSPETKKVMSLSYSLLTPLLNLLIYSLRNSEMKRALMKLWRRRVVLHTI
Method in brief: as §1

OR10A7 (Homo sapiens) = molecular target: T5, OR10A7 (Homo sapiens) (UniProt Q8NGE5)
T5 sequence (whole entry): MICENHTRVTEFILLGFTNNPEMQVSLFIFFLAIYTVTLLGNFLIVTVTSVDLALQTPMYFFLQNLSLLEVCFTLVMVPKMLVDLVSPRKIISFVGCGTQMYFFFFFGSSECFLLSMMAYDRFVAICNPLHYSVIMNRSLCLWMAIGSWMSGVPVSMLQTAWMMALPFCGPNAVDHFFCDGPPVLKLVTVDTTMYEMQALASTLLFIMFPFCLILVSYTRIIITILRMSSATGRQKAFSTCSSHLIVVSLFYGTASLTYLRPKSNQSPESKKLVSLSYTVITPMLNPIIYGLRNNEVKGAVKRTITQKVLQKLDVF
Method in brief: as §1

OR10AD1 (Homo sapiens) = molecular target: T6, OR10AD1 (Homo sapiens) (UniProt Q8NGE0)
T6 sequence (whole entry): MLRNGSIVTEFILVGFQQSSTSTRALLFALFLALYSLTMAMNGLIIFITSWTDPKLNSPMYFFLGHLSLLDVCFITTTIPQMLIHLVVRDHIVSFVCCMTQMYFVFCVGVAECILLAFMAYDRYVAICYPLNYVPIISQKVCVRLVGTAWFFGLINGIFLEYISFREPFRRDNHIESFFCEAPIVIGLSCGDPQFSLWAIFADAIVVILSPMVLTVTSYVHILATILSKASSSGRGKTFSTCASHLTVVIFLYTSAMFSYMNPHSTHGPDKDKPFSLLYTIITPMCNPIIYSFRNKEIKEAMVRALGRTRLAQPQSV
Method in brief: as §1

OR10AG1 (Homo sapiens) = molecular target: T7, OR10AG1 (Homo sapiens) (UniProt Q8NH19)
T7 sequence (whole entry): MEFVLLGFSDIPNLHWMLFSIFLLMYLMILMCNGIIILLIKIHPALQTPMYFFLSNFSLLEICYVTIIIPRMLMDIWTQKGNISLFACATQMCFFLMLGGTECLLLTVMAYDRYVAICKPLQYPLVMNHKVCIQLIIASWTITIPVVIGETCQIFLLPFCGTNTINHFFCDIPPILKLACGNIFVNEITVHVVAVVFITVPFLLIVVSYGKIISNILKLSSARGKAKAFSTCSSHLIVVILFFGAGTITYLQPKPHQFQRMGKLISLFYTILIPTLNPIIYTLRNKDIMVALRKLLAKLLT
Method in brief: as §1

OR10C1 (Homo sapiens) = molecular target: T8, OR10C1 (Homo sapiens) (UniProt Q96KK4)
T8 sequence (whole entry): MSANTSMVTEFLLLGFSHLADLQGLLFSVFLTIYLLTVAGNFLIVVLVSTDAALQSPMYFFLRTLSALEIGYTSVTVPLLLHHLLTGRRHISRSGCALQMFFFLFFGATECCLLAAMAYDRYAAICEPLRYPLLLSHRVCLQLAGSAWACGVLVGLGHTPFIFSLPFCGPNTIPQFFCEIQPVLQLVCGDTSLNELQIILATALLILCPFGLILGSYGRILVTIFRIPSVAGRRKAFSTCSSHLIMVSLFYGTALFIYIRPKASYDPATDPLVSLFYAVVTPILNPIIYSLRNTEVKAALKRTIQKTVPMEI
Method in brief: as §1

OR10D3 (Homo sapiens) = molecular target: T9, OR10D3 (Homo sapiens) (UniProt Q8NH80)
T9 sequence (whole entry): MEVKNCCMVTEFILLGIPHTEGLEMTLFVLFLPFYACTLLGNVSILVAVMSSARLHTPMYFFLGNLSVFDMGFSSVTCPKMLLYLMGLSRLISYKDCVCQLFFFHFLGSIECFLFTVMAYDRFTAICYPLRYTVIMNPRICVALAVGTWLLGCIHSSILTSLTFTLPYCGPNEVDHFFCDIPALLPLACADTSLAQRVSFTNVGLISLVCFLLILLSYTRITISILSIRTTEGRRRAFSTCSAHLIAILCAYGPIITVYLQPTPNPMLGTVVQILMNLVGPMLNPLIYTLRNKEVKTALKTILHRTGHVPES
Method in brief: as §1

Measured: odorant receptor agonist call;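 further: active if original authors judged signal statistically different from baseline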

CCCCCC(S)C(C)CO (centres undefined)
inactive: OR10A3 (Homo sapiens) | OR10A4 (Homo sapiens) | OR10A5 (Homo sapiens) | OR10A6 (Homo sapiens) | OR10A7 (Homo sapiens) | OR10AD1 (Homo sapiens) | OR10AG1 (Homo sapiens) | OR10C1 (Homo sapiens) | OR10D3 (Homo sapiens)
